ChEMBL document CHEMBL1806459, “Discovery of N-(1-ethylpropyl)-[3-methoxy-5-(2-methoxy-4-trifluoromethoxyphenyl)-6-methyl-pyrazin-2-yl]amine 59 (NGD 98-2): an orally active corticotropin releasing factor-1 (CRF-1) receptor antagonist” (J Med Chem, 2011)
Values after ≈ are worked out from the molar mass of the structure shown. Active and inactive are the calls of the source. The calls are words filed in the database; no cut-off is given here.

Assays:
[1] = Half life in human microsomes; type: ADME, Microsome
How it was run: (§1)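 Stability in human or rat liver microsomes; half-life (T1/2, min) of compound turnover reported.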

[2] = target: T1, Corticotropin-releasing factor receptor 1 (Homo sapiens, UniProt P34998); experiment: Displacement of [125I]-sauvagine from human CRF-1 receptor expressed in human IMR-32 cells after 2 hrs by scintillation counting; type: cell-based
T1 sequence (P34998 whole entry): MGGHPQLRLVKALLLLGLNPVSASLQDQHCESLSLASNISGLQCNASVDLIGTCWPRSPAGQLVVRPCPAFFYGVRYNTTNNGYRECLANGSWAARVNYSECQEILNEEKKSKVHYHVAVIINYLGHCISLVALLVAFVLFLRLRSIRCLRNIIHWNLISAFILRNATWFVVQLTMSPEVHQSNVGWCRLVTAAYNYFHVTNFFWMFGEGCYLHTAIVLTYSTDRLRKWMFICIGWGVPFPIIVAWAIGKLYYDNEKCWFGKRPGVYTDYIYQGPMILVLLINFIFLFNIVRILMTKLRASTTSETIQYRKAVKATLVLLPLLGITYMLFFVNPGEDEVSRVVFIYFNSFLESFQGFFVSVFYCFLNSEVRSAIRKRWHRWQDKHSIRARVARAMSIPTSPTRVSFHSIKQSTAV
How it was run: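 Competition binding against 125I-sauvagine on membrane preparations from IMR-32 human neuroblastoma cells, which express CRF-1 endogenously. Modified from a published method.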

[3] = Half life in rat microsomes; type: ADME, Microsome; how it was run: as §1
[4] = target: T1, Corticotropin-releasing factor receptor 1; experiment: Antagonist activity at human CRF-1 receptor; type: functional
[5] = target: Corticotropin-releasing factor receptor 1 (Rattus norvegicus, UniProt P35353); experiment: Displacement of [125I]-sauvagine from rat CRF-1 receptor expressed in rat cortical membrane after 2 hrs by scintillation counting; type: cell membranes
Chain of Corticotropin-releasing factor receptor 1 (Rattus norvegicus, UniProt P35353) (P35353 whole entry): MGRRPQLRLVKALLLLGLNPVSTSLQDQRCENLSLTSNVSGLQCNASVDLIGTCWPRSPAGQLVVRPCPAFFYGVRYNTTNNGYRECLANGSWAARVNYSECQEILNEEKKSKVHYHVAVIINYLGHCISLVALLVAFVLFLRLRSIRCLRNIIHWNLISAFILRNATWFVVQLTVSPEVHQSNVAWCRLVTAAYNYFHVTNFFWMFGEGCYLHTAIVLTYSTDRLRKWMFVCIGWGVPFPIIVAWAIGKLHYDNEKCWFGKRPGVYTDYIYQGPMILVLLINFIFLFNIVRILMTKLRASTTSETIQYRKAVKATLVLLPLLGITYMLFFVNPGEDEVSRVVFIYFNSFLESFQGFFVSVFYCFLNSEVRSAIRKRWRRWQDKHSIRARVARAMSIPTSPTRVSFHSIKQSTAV
How it was run: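 Displacement of [125I]-sauvagine binding from rat cortical membrane homogenate with increasing compound concentrations; Ki derived.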

Rattus norvegicus [6] = experiment: Antihyperlocomotion activity in Wistar rat assessed as decrease in CRF-induced hyperlocomotion at 3 mg/kg, po administered 1 hr before CRF challenge measured after 1 hr; type: functional, organism-based; set-up: dose 3 mg/kg
How it was run: (§2)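 Oral dosing in rats 1 h before an ICV CRF challenge of 0.3 μg, across a 1–30 mg/kg range. The read-out was locomotor movement time, compared against TPGS-vehicle rats given CRF and rats given vehicle without CRF.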

Rattus norvegicus [7] = experiment: Antihyperlocomotion activity in Wistar rat assessed as decrease in CRF-induced hyperlocomotion at 10 mg/kg, po administered 1 hr before CRF challenge measured after 1 hr; type: functional, organism-based; set-up: dose 10 mg/kg; how it was run: as §2
Rattus norvegicus [8] = experiment: Decrease in restrained-stress induced ATCH release in plasma of Sprague-Dawley rat at 10 mg/kg, po pretreated with compound for 1 hr by radioimmunoassay; type: functional, organism-based; set-up: dose 10 mg/kg
How it was run: (§3)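 Rats were dosed orally 1 h before a 10 min period of physical restraint, across a 1–30 mg/kg range. The read-out was plasma ACTH, compared against vehicle-treated stressed and unstressed rats.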

Rattus norvegicus [9] = experiment: Decrease in restrained-stress induced ATCH release in plasma of Sprague-Dawley rat at 3 mg/kg, po pretreated with compound for 1 hr by radioimmunoassay; type: functional, organism-based; set-up: dose 3 mg/kg; how it was run: as §3
Rattus norvegicus [10] = experiment: Ex vivo CRF-1 receptor occupancy in po dosed rat cortical homogenate assessed as inhibition of [I125]-sauvagine binding pretreated for 3 hrs; type: functional, organism-based
How it was run: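 Rats dosed orally at 1, 3 and 10 mg/kg; cortex taken at 3 h for ex vivo binding. Specific [125I]-sauvagine binding compared with vehicle-treated rats to give ex vivo ID50.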

Row | SMILES | half-life [1] [min] | Ki [2] [nM] | half-life [3] [min] | further results
1 | CCc1nc(-c2ccc(OC)cc2O)c(CC)nc1NC(CC)CC | 18 | 1180 | 5.9 | 
2 | CCc1nc(-c2ccc(Cl)cc2Cl)c(C)nc1NC(CC)CC | 18 | 8.6 | 4.2 | 
3 | CCc1nc(NC(CC)CC)c(OC)nc1-c1ccc(OC)cc1C(F)(F)F | 120 | 2.2 | 120 | 
4 | COCC(COC)Nc1nc(C)nc2c(-c3ccc(Cl)cc3Cl)c(C)nn12 |  |  |  | Ki [4]: 2 nM
5 | CCc1nc(NC(CC)CC)c(OC)nc1-c1ccc(C(F)(F)F)cc1OC | 73 | 4.4 | 23 | 
6 | CCOc1nc(-c2ccc(Cl)cc2Cl)c(CC)nc1NC(CC)CC | 120 | 151 | 74 | 
7 | CCCN(CC1CC1)c1nc(CC)c(-c2ccc(Cl)cc2Cl)nc1CC | 12 | 19.2 | 4.2 | 
8 | CCCC(CCC)N1CCn2nc(-c3ccc(Cl)cc3Cl)c3nc(C)cc1c32 |  |  |  | Ki [4]: 4 nM
9 | CCc1nc(NC(CC)CC)cnc1-c1ccc(Cl)cc1Cl | 28 | 545 |  | 
10 | CCCN(CCC)c1c(C)ncc2c(-c3ccc(Cl)cc3Cl)cccc12 |  |  |  | Ki [4]: 103 nM
11 | CCc1nc(-c2ccc(Cl)cc2Cl)c(CC)nc1SC(C)CC (stereo not drawn) | 17 | 401 | 4.1 | 
12 | CCCN(CCC)c1cc(C)nc2c(-c3cnc(N(C)C)cc3C)c(C)nn12 |  |  |  | Ki [5]: 3.8 nM; Activity (Rattus norvegicus [6]): Active; Activity (Rattus norvegicus [7]): Active; Activity (Rattus norvegicus [8]): Active; Activity (Rattus norvegicus [9]): Active; IC50 (Rattus norvegicus [10]): 0.074 µg/mL (≈ 0.194 µM); ED50 (Rattus norvegicus [10]; po, read-out: ID50 (the source's name)): 7.2 mg/kg
13 | CCC(CC)Nc1nc(C)c(-c2ccc(OC(F)F)cc2Cl)nc1OC | 120 | 4.6 | 48 | 
14 | CCC(CC)Nc1nc(OC)c(-c2ccc(Cl)cc2Cl)nc1OC | 16 | 8.4 | 2.5 | 
15 | CCc1nc(NC(CC)CC)c(OC)nc1-c1ccc(Cl)cc1Cl | 35 | 5.9 |  | 
16 | CCc1nc(-c2ccc(Cl)cc2Cl)c(CC)nc1NC(C)CN(C)C (stereo not drawn) | 7 | 489 | < 1 | 
17 | CCc1nc(-c2ccc(Cl)cc2Cl)c(CC)nc1NC(COC)COC | 9 | 224 | 2.5 | 
18 | CCC(CC)Nc1nc(OC)c(-c2ccc(Cl)cc2Cl)nc1C | 56 | 14.4 | 17 | 
19 | CCC(CC)Nc1nc(C)c(-c2ccc(Cl)cc2Cl)nc1OC |  | 4.3 |  | 
20 | CCc1nc(-c2ccc(OC)cc2C(F)(F)F)c(CC)nc1NC(CC)CC | 12 | 4.4 | 4.3 | 
21 | CCc1nc(-c2cnc(OC)nc2OC)c(CC)nc1NC(CC)CC | 7 | 17.2 | < 1 | 
22 | CCc1nc(NC(CC)CC)c(Cl)nc1-c1ccc(Cl)cc1Cl | 10 | 71 | < 1 | 
23 | CCc1cc(OC)ccc1-c1nc(OC)c(NC(CC)CC)nc1CC | 120 | 1.9 | 120 | 
24 | CCCCc1nc(-c2ccc(Cl)cc2Cl)c(CC)nc1NC(CC)CC | 22 | 3660 | 4.2 | 
25 | CCc1nc(NC(CC)CC)c(I)nc1-c1ccc(Cl)cc1Cl |  | 12 |  | 

Row | SMILES | half-life [1] [min] | Ki [2] [nM] | half-life [3] [min] | further results
26 | CCc1nc(-c2ccc(OC(F)(F)F)cc2OC)c(CC)nc1NC(CC)CC | 13 | 7.2 | 2.5 | 
27 | CCc1nc(-c2ccc(OC(F)(F)F)cc2OC)c(OC)nc1NC(CC)CC | 52 | 6.1 | 36 | 
28 | CCOc1ccc(-c2nc(CC)c(NC(CC)CC)nc2CC)c(OC)c1 |  | 7.8 |  | 
29 | CCc1nc(-c2ccc(OC)nc2OC)c(CC)nc1NC(CC)CC | 9 | 11.6 | 2.5 | 
30 | CCCN(CCN(C)C)c1nc(CC)c(-c2ccc(Cl)cc2Cl)nc1CC | 5 | 1540 | < 1 | 
31 | CCc1nc(-c2ccc(Cl)cc2Cl)c(CC)nc1NC(C1CC1)C1CC1 | 11 | 3.7 | 2.5 | 
32 | CCc1nc(NC(CC)CC)c(OC)nc1-c1ccc(OC(F)F)cc1Cl | 120 | 1.4 | 47 | 
33 | CCc1nc(NC(CC)CC)c(F)nc1-c1ccc(Cl)cc1Cl | 73 | 167 | 21 | 
34 | CCc1nc(-c2ccc(C(F)(F)F)cc2OC)c(CC)nc1NC(CC)CC | 11 | 5.6 |  | 
35 | CCc1nc(-c2ccc(OC(C)C)cc2OC)c(CC)nc1NC(CC)CC | 11 | 4.2 | < 1 | 
36 | CCc1nc(-c2ccc(OC)cc2OC(F)(F)F)c(CC)nc1NC(CC)CC | 16 | 4.1 | 4.1 | 
37 | CCC(CC)Nc1nc(C)c(-c2ccc(C(F)(F)F)cc2OC)nc1OC | 120 | 1.3 | 120 | 
38 | CCc1nc(N(CCOC)CCOC)c(CC)nc1-c1ccc(Cl)cc1Cl | 2 | 128 | < 1 | 
39 | CCC(CC)Nc1nc(C)c(-c2ccc(Cl)cc2Cl)nc1C | 29 | 27 | 3.2 | 
40 | CCc1nc(-c2ccc(Cl)cc2Cl)c(CC)nc1OC(CC)CC | 10 | 46 | 2.5 | 
41 | CCc1nc(-c2ccc(C)cc2OC)c(CC)nc1NC(CC)CC | 11 | 23.7 | < 1 | 
42 | CCc1nc(-c2ccc(Cl)cc2Cl)c(CC)nc1CC(CC)CC | 13 | 68 | 2.5 | 
43 | CCc1nc(-c2ccc(OC)cc2Cl)c(OC)nc1NC(CC)CC | 120 | 1.1 |  | 
44 | CCc1nc(NC(CC)CC)c(C)nc1-c1ccc(Cl)cc1Cl | 27 | 54 | 11 | 
45 | CCOc1ccc(-c2nc(OC)c(NC(CC)CC)nc2C)c(Cl)c1 | 120 | 5.9 | 47 | 
46 | CCc1nc(N(CC2CC2)CC2CC2)c(CC)nc1-c1ccc(Cl)cc1Cl | 8 | 26 | < 1 | 
47 | CCc1nc(-c2ccc(Cl)cc2Cl)c(OC)nc1NC(CC)CC | 42 | 8 | 11 | 
48 | CCc1nc(-c2ccc(OC(F)F)cc2Cl)c(OC)nc1NC(CC)CC | 120 | 2.5 | 17 | 
49 | CCc1nc(-c2ccc(OC)cc2OC)c(CC)nc1NC(CC)CC | 8 | 7.3 | 2.5 | 
50 | CCc1nc(-c2cnc(C)cc2N(C)C)c(CC)nc1NC(CC)CC | 7 | 7.6 | < 1 | 
